# A selection: hits, their analogues and other compounds. The true share with any hit is near 3.7%.
# SR-BI HDL uptake – blocks mouse SR-BI lipid uptake from DiI-HDL. ldlA[mSR-BI] CHO cells, DiI-HDL uptake fluorescence, 3 h. inhibition, % at 12.5 µM. actives 0.96% (n = 320,000). AID 488896;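 active = mean replicate inhibition of at least 70% and a set share of replicates each scoring 70 or more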;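 also: 0% = median of neutral control wells and 100% = median of positive control wells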
# Target sequence (Q61009 whole entry, looked up): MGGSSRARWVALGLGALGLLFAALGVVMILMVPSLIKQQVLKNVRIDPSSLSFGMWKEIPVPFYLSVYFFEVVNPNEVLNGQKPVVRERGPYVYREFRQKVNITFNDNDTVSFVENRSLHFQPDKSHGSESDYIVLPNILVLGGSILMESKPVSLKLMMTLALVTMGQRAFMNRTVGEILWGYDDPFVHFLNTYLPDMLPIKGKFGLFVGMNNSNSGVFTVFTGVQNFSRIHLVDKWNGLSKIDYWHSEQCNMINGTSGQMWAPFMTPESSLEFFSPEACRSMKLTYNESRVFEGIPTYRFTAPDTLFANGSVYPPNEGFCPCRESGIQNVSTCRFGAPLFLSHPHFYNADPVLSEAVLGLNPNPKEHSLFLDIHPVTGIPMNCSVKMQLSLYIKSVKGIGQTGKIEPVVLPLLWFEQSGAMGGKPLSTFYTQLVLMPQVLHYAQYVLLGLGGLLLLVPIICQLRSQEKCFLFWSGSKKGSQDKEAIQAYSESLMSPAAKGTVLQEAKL
# FXN GAA850 act – activators of GAA850 frataxin (FXN) promoter | HEK293 lucGAA850 FXN promoter luciferase reporter, 24 h; percent of 10 µM SAHA response | activation, % at 6 µM | actives 0.56% (n = 360,000);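 active = activation above the average of all compounds screened plus 3 SD, cutoff fixed separately per campaign, cut at about 7.5% in these data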;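 also: 0% = DMSO wells and 100% = 10 µM SAHA wells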
# AHR activator – human AHR activation; P35869; actives 2.5% (n = 320,000); AHR-responsive luciferase reporter cells, luminescence; activation, % at 5 µM; in the data active = activation above about 47%;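 also: 0% = vehicle wells and 100% = reference agonist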
# SR-BI uptake up – activators of SR-BI mediated HDL lipid uptake | CHO ldlA[mSR-BI] cells, DiI-HDL uptake fluorescence, 3 h; 100 = double the neutral-control signal | activation, % at 12.5 µM | actives 0.096% (n = 320,000) | AID 504775;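 active = mean replicate activation of at least 60% and every replicate at or above 60%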;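 also: 0% = median plate neutral-control signal and 100% = twice that signal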
#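 System: LDL receptor-deficient CHO ldlA cells overexpressing murine SR-BI | Timing: 3 h uptake period with compound, 37 °C | Medium: HEPES-buffered (25 mM, pH 7.4) F12 plus 0.5% BSA | Dosing: Single-point compound dose | Signal: Bottom-read fluorescence, 550/595 nm | Read-out: Retained DiI signal reflecting DiI-HDL uptake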
# JMJD2C inh – human JMJD2C demethylase inhibition; Q9H3R0; inhibition, % at 2.35 µM; actives 0.069% (n = 330,000); GST-JMJD2C(1-420) H3K9me3 demethylation, DELFIA europium;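 active = more than half of a compound's replicate wells show inhibition beyond 50%, single wells judged on their own value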;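 also: signal counts dimethyl H3K9 product captured on neutravidin plate; 0% = median of DMSO wells and 100% = 0.3 times that DMSO median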
# The depositor's hits bear a star; ? = inconclusive; nt = no result given.
SMILES,SR-BI HDL uptake,FXN GAA850 act,AHR activator,SR-BI uptake up,JMJD2C inh
CC(C)n1c(O)c(/C=C2\C=NN=C2c2ccccc2)sc1=S,34,-1,64*,-34,?
CCN(CC)c1ccc(/C=N/NC(=O)c2ccc(Br)o2)cc1,38,1,88*,-38,-1
CC1CCc2c(sc3ncnc(NCCCOC(C)C)c23)C1 (configuration not stated),75*,2,61*,-75,1
O=C(CN(Cc1ccco1)Cc1ccco1)Nc1cc(S(=O)(=O)N2CCCCC2)ccc1Cl,32,-2,0,-32,2
CCCN1C(=O)/C(=C/c2ccco2)SC1=Nc1ccc(OC)cc1,79*,-1,3,-79,-6
CCOc1ccc(C(C)=O)cc1COc1cccnc1[N+](=O)[O-],41,-4,-2,-41,-2
COc1ccc(C(C)(C)C)cc1NC(=O)c1c(C)noc1C,54,0,81*,-54,-4
COc1ccccc1NC(=O)Nc1ccc2c(c1)CCC2,16,2,15,nt,1
Cc1ccc2nc(/C(C#N)=C\c3ccc(N4CCOCC4)o3)[nH]c2c1,50,3,43,-50,3
COc1ccc(NS(=O)(=O)c2cn(C)cn2)cc1OC,-13,-1,0,13,-2
O=C(Oc1cccc(NC(=O)c2ccco2)c1)c1cccc(S(=O)(=O)N2CCCC2)c1,26,1,2,-26,52*
Cc1nn(Cc2ccccc2)c(C)c1/C=N/NC(=O)c1ccccc1O,18,1,16,-18,-3
Cc1ccc(NC(=O)c2sc3nc(N4CCOCC4)c4c(c3c2N)CC(C)(C)OC4)cc1,26,3,-3,-26,0
O=C(NNC1=C(C(=O)C(F)(F)F)CCC1)c1ccccc1Cl,14,3,3,-14,10
COc1cc(NS(=O)(=O)c2ccc(NC(=S)NC(=O)/C=C/c3ccco3)cc2)ncn1,1,-1,nt,-1,-37
CCCn1c(C)cs/c1=N\C(=S)Nc1ccccc1,-1,-2,48*,1,2
COc1ccc(NCC(=O)Nc2ccc(C#N)cc2)cc1Cl,95*,3,-4,-95,14
O=C(N/N=C/c1c[nH]c2ccccc12)c1cccc([N+](=O)[O-])c1,12,3,70*,-12,2
COc1ccc(/C=N/Nc2nc(-c3cccc(S(=O)(=O)N4CCCC4)c3)cs2)c(OC)c1,83*,2,-3,-83,2
CC1CCCN(C(C(=O)Nc2ccc3c(c2)OCCO3)c2ccccc2)C1 (configuration not stated),0,-1,1,0,18
Cc1c(Cl)cnc(NC(=O)COC(=O)c2cccc(S(=O)(=O)N3CCOCC3)c2)c1Cl,nt,0,nt,nt,nt
Cc1ccn2c(C=O)c(-c3ccc(F)cc3)c(C=O)c2c1,36,0,-3,-36,-12
CC1CCCN(C(C(=O)Nc2ccc3c(c2)OCO3)c2ccccc2)C1 (configuration not stated),-6,0,47*,6,-4
Cc1sc(NC(=O)C2=COCCO2)nc1-c1ccc(Cl)cc1,52,0,65*,-52,-5
Cc1ccc(CN2C(=O)C(C)Nc3ncnc(N4CCN(c5ccccn5)CC4)c32)cc1 (configuration not stated),-27,2,60*,27,-1
SMILES,SR-BI HDL uptake,FXN GAA850 act,AHR activator,SR-BI uptake up,JMJD2C inh
Cc1c(C)c2ccc(OCC(=O)NCCCn3ccnc3)cc2oc1=O,-4,-1,0,4,12
CCOC(=O)C1=C(C)NC(=O)NC1c1ccc(N2CCC(c3ccccc3)=N2)cc1 (configuration not stated),?,-4,57*,-71,7
Cc1cccc(CN2CCc3c([nH]c4ccccc34)C2C(C)(C)C)n1 (configuration not stated),-4,1,60*,4,2
CCOc1ccc(CN(C)C(=O)[C@H](Cc2ccccc2)NC(=O)OCc2ccccc2)cc1OC,10,-1,3,-10,2
COc1ccc(-c2nc3cnccn3c2Nc2ccc(C)cc2)cc1,34,4,65*,-34,18
Cc1cccc(NC(=O)c2ccc(COc3cccc4ccccc34)o2)n1,4,2,71*,-4,2
CC(=O)Nc1ccc(C=NNc2nnc(NN=Cc3ccc(NC(C)=O)cc3)c3ccccc23)cc1,45,-7,nt,-45,nt
O=C1/C(=C\c2ccco2)CCC/C1=C\c1ccco1,19,13*,9,-19,-3
CCOc1ccc(N(C(C)C(=O)N/N=C(\C)c2cccc(NC(=O)c3ccccc3)c2)S(C)(=O)=O)cc1 (configuration not stated),78*,-5,19,-78,1
Cc1cc(C)c(NS(=O)(=O)c2ccc3c(c2)NC(=O)CC(=O)N3)c(C)c1,-15,3,1,15,-3
CCn1c2ccccc2c2cc(NC(=O)c3coc(=O)c(Br)c3)ccc21,nt,0,41,nt,2
Cc1ccc(Nc2c(-c3ccccc3)nc3cnccn23)cc1,nt,4,3,nt,-7
CCOc1ccccc1C(=O)Nc1cc(OC)ccc1OC,79*,-4,-2,-79,17
COc1ccc(NC(=O)Nc2ccon2)c(OC)c1,9,2,56*,-9,9
CCOC(=O)/C=C(C)\C=C\c1c[nH]c2ccccc12,nt,0,53*,nt,11
O=C(Nc1cc(Cl)ccc1N1CCOCC1)c1cccnc1Cl,23,0,70*,-23,4
CC1CN(C(=O)/C=C/c2ccc3c(c2)OCO3)CC(C)O1 (configuration not stated),-6,0,60*,6,-21
COc1ccc(CNC(=O)CN2c3ccccc3S(=O)(=O)c3ccccc32)cc1,26,0,5,-26,1
O=C(O)c1cc(-c2ccccc2)n(-c2ccc(Cl)cc2)n1,-11,1,0,11,47
O=C(OCc1ccc(Br)cc1)c1cccc(S(=O)(=O)N2CCCC2)c1,29,3,-2,-29,-8
Oc1ccc(Cl)cc1-c1cc(-c2ccccc2)n[nH]1,28,1,66*,-28,-3
O=C(CSc1nnc(Cc2cccs2)n1C1CC1)NC1CCS(=O)(=O)C1 (configuration not stated),-2,2,0,2,3
COc1cccc(-c2cc(C(F)(F)F)n3nc(N)nc3n2)c1,11,4,68*,-11,-7
Cn1c(C(=O)N2CCN(Cc3ccc4c(c3)OCO4)CC2)cc2c(=O)n(C)c3ccccc3c21,76*,0,15,-76,-2
CCC1=NN(C(=O)c2ccccc2Br)C(O)(c2ccc(Br)cc2)C1 (configuration not stated),-5,0,1,5,-8
SMILES,SR-BI HDL uptake,FXN GAA850 act,AHR activator,SR-BI uptake up,JMJD2C inh
C=CCn1c(O)c(N=NC(=O)CNC(=O)c2ccco2)c2ccccc21,-33,-2,47,33,-4
C/C(CCC1CC(C)(C)OC1=O)=N\NC(N)=S (configuration not stated),72*,0,-1,-72,-5
Cc1cc(C(=O)NNC(=S)NCC(C)C)no1,-25,0,-2,25,1
Cc1ccc(/C=N/Nc2nc(Cl)c(Cl)cc2Cl)s1,nt,7,54*,nt,-10
Cc1nc2c(=O)[nH]c(=S)[nH]c2[nH]c1=O,-10,-1,nt,10,nt
N#Cc1sc2nc(-c3cccs3)cc(-c3ccc(F)cc3)c2c1N,82*,5,5,-82,0
Cc1ccc(NC(=O)c2ccc(C(C)(C)C)cc2)cc1[N+](=O)[O-],6,4,-2,-6,0
